# Results as given in PubChem BioAssay.
# Activity calls are given as the source filed them.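 How the source made its calls, unless noted: active means GFP response above 150% of the DMSO level; inconclusive means fewer than 70 events counted for a yeast strain; inactive means the rest.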
# How the values were obtained:
# [1] = hit retest on RPL19A-GFP reporter strain – cell-based, S. cerevisiae, flow cytometry, cherry picks, mother/daughter gates, confirmation (AID 2270;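 active means GFP response below 50% of the DMSO control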); conditions: 3 h, at 10 µM, stronger effect = lower value, 100 = same GFP as DMSO wells
# [2] = yeast TOR pathway reporter LAP4-GFP change – cell-based, cherry picks, flow cytometry, mother/daughter gates, confirmation (AID 2271;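 active means GFP response above 150% of the DMSO control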;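 further: ratio of sample to DMSO plate mean so 100% equals DMSO level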); conditions: S. cerevisiae LAP4-GFP strain, 3 h, at 10 µM, stronger effect = higher value, 100 means same as DMSO control
# Procedure, shortened: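 Test system: GFP-fusion yeast strain. Medium: synthetic complete (SC) yeast growth medium. Timing: 3 h treatment at 30 °C with rotation. Measured by: GFP by flow cytometry. Control set: positive rapamycin (400 ng/mL), negative DMSO.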
# [3] = TOR pathway reporter MEP2-GFP, retest of hits – S. cerevisiae, flow cytometry GFP, cherry picks, confirmation (AID 2272;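 active means GFP response above 150% of the DMSO control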;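 further: ratio of well signal to plate DMSO mean so 100% equals DMSO level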); conditions: S. cerevisiae MEP2-GFP strain, 3 h, at 10 µM, stronger effect = higher value
# [4] = yeast AGP1-GFP fluorescence change, single-dose – cell-based, flow cytometry, S. cerevisiae, cherry picks, confirmation (AID 2273);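 further: median GFP channel fluorescence over the whole cell population gate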; conditions: S. cerevisiae AGP1-GFP strain, 3 h, at 10 µM
# [5] = TOR pathway CIT2 reporter hit retest – S. cerevisiae, GFP fusion, cherry picks, mother/daughter gates, confirmation (AID 2274); conditions: S. cerevisiae CIT2-GFP strain, flow cytometry, 3 h, at 10 µM, stronger effect = higher value
# [6] = measured here: daughter cell gate
# [7] = measured here: mother cell gate
# [8] = measured here: daughter cell gate response
# [9] = measured here: mother cell gate response
SMILES,GFP response vs DMSO [1],"GFP response vs DMSO [1, 6] [%]","GFP response vs DMSO [1, 7] [%]",GFP response relative to DMSO [2],"GFP response relative to DMSO [2, 8] [%]","GFP response relative to DMSO [2, 9] [%]",GFP response vs DMSO [3],"GFP response, % of DMSO [4]","GFP response, % of DMSO [5]","GFP response, % of DMSO [5, 6] [%]","GFP response, % of DMSO [5, 7] [%]"
COc1ccccc1N1CCN(C(=O)c2ccccc2Oc2ccccc2)CC1,96.7% (inactive),97,95.2,91.8% (inactive),92.9,87.3,101% (inactive),98.6% (inactive),98.6% (inactive),97.6,93.8
COC(=O)NC1CCC(CC2CCC(NC(=O)OC)CC2)CC1 (centres undefined),99% (inactive),98.9,99.4,92.8% (inactive),92.8,92.9,100% (inactive),94.7% (inactive),103% (inactive),105,103
COc1ccc(-c2noc(CCCc3ccccc3)n2)cc1OC,101% (inactive),98.7,100,96.2% (inactive),98.7,98.3,104% (inactive),104% (inactive),95.2% (inactive),94.8,96.6
Oc1cccc(/C=N/c2c(-c3ccco3)nc3ccccn23)c1,96.6% (inactive),96.2,96.9,96.5% (inactive),97.9,94.6,97.5% (inactive),97.1% (inactive),96.4% (inactive),98.3,94.5
COc1ccc(Br)cc1/C=N/NC(=O)Cn1nnnc1N,99.2% (inactive),97.6,103,99.2% (inactive),97.6,100,109% (inactive),95.8% (inactive),104% (inactive),103,106
N#C/C(=C\c1ccccn1)c1nc2ccccc2s1,170% (inactive),158,172,584% (active),464,589,1020% (active),205% (active),506% (active),433,496
Cc1ccc(/C(C#N)=C\c2ccc(N3CCOCC3)o2)cc1,97.8% (inactive),97.1,98,102% (inactive),104,103,109% (inactive),99.4% (inactive),98.8% (inactive),99.2,99.3
O=C(OC(c1ccc(NS(=O)(=O)c2ccccc2)cc1)(C(F)(F)F)C(F)(F)F)c1ccccc1,100% (inactive),101,100,94.9% (inactive),95.1,95.1,110% (inactive),104% (inactive),92.2% (inactive),95.2,91.8
O=C(OCc1cccc([N+](=O)[O-])c1)c1cnccn1,98.5% (inactive),99.5,97.1,102% (inactive),97.5,105,103% (inactive),97% (inactive),98.6% (inactive),101,96
COc1ccc(Cl)cc1C(Nc1cccnc1)c1ccc2cccnc2c1O (centres undefined),97% (inactive),98.8,95.2,121% (inactive),109,127,116% (inactive),97.1% (inactive),109% (inactive),115,101
C/C(=N\NC(=O)c1cccc(Br)c1)c1ccccn1,108% (inactive),97.6,102,163% (active),149,166,122% (inactive),97.3% (inactive),108% (inactive),101,101
CC(C)c1ccc(C(=O)N/N=C/c2cccc(Cl)c2Cl)cc1,93.4% (inactive),88,92.6,112% (inactive),110,116,103% (inactive),95.7% (inactive),87.2% (inactive),83,85.8
CCc1nnc(NC(=O)c2nc(S(=O)(=O)Cc3cccc(C)c3)ncc2Cl)s1,93.9% (inactive),93.1,92.7,105% (inactive),102,102,104% (inactive),105% (inactive),99.3% (inactive),100,98
O=C(NCc1ccccc1)c1nc(S(=O)(=O)Cc2ccccc2)ncc1Cl,101% (inactive),99.2,98.5,108% (inactive),108,108,100% (inactive),104% (inactive),96.5% (inactive),93.2,98.7
